A selection: hits, their analogues and other compounds. The true share with any hit is near 1.9%.
RanGTP-Impb inh = inhibitors of RanGTP-importin-beta interaction, primary screen, biochemical, FRET, CFP-Ran, YFP-importin-beta, homogeneous; cell-free CFP-Ran/YFP-importin-beta FRET ratio; inhibition, % (concentration not given with the values); 300,000 tested, 1.1% active;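 active means more than half of the replicate wells show a fall in the fluorescence ratio signal beyond about 16%, limit read from the data, passing the limit was not always enough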;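 further: 0% = DMSO wells and 100% = Ran loaded with GDP instead of GTP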
Runt-CBFb FRET = inhibitors of human RUNX1 Runt domain binding to CBFb; AID 1496; 220,000 tested, 0.46% active; inhibition, % at 20 µM; Cerulean-Runt/Venus-CBFb FRET ratio 530/480, 1 h; Q01196+Q13951;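 active means inhibition over about 50% at 20 µM in the single-dose screen, limit read from the data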;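 further: 0% = DMSO wells and 100% = excess unlabeled CBFb competitor control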
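Buffer or medium: Tris pH 7.5 buffer with BSA. Assay system: Cerulean-labeled Runt domain protein. Amount: each fluorescent fusion protein 100 nM. Read-out basis: loss of energy transfer signal. Incubation: 1 h compound exposure, room temperature. Probe or stimulus: Venus-CBFb binding partner, 100 nM. Detection: FRET, excitation 422 nm, emission at 530 and 480 nm.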
Hck-Nef inh = human Hck-Nef kinase inhibition; P08631; Recombinant Hck-YEEI plus Nef, Z-Lyte FRET kinase assay; inhibition, % at 20 µM; 220,000 tested, 0.68% active;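 active means Hck-Nef kinase inhibition above about 50%, limit read from the data; inactive means inhibition below that limit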;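 further: 0% = DMSO with Hck plus Nef and 100% = Hck alone without Nef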
Target sequence (P08631 whole entry, looked up): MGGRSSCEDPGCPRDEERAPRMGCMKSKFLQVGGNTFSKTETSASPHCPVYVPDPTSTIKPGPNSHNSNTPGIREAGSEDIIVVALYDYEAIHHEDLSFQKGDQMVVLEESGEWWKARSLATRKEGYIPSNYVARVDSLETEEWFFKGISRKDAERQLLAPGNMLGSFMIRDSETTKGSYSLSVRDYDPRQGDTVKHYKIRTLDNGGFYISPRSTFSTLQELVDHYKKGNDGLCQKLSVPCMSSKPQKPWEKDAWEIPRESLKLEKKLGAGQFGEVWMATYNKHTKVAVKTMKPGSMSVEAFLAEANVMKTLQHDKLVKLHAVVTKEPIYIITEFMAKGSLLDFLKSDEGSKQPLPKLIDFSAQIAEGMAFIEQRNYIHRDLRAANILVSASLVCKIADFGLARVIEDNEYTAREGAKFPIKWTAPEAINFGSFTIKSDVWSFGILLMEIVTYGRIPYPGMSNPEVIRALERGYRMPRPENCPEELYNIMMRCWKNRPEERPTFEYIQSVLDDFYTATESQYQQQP
Runt-SMMHC FRET = inhibitors of human RUNX1 Runt domain binding to CBFb-SMMHC; Cerulean-Runt/Venus-CBFb-SMMHC FRET ratio 530/480, 1 h; inhibition, % at 20 µM; 220,000 tested, 0.74% active;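 active means mean inhibition across duplicate retests at 20 µM reaching about 50%, limit read from the data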;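 further: 0% = DMSO wells and 100% = wells with excess untagged CBFb-SMMHC; inhibitors lower the FRET ratio by blocking Runt binding to CBFb-SMMHC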
YIC counter = counter-screen: alters YIC FRET probe signal; 1,000 tested, 40% active; IC50, µM; shares compounds with RanGTP-Impb inh; Purified YIC probe, intramolecular FRET ratio YFP/CFP;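 active means fitted half-maximal inhibitory concentration no more than tenfold above the top dose tested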
Numbers without * were called inactive; ? = inconclusive; . = no result given.

SMILES	RanGTP-Impb inh	Runt-CBFb FRET	Hck-Nef inh	Runt-SMMHC FRET	YIC counter
CCOC(=O)c1c(NC(=S)Nc2ccc(F)cc2)sc2c1CCC2	5	7	17	2	.
Cn1c(=O)cc(OCCCC(=O)NCc2ccccn2)c2ccccc21	23*	-6	2	0	>50
COCCOC(=O)c1c(NC(=O)CN2CCc3ccccc32)sc(C(N)=O)c1C	1	-1	8	2	.
O=S(=O)(Cc1ccc(Cl)cc1)Nc1ccc2c(c1)OCO2	19*	-1	2	28	>50
Cn1c(N)c(C(=O)COC(=O)c2ccc(Cl)c(S(=O)(=O)N3CCCC3)c2)c(=O)n(C)c1=O	-4	4	30	-2	.
Cc1nn(-c2ccccc2)c2sc(C(=O)NC3CCCCC3)cc12	28*	2	-1	-2	>50
CN(C)S(=O)(=O)c1cccc(NC(=O)CNC2CCCCC2)c1	27*	-2	-1	0	>50
CC(C)OC(=O)c1nnn(-c2nonc2N)c1CN1CCCCCC1	24*	-3	1	-4	>50
CN(C)c1nc(-c2ccccc2)cc(C(F)(F)F)c1C#N	29*	38	11	95*	10*
COc1ccc(CCNc2ncnc3cc(OC)c(OC)cc23)cc1OC	1	3	31	-5	.
O=C(NCc1ccccc1)c1onc(CS(=O)(=O)c2ccccn2)c1C(=O)NCc1ccccc1	-1	.	.	.	.
S=C(Nc1ccc2nc(-c3ccccn3)c(-c3ccccn3)nc2c1)N1CCCCC1	.	.	16	.	.
CC(C(=O)NCC1CCCO1)n1cc([N+](=O)[O-])cn1 (stereo unspecified)	-1	3	-4	0	.
O=C(NN=C(Cc1ccccc1)Cc1ccccc1)c1ccccc1F	?	-3	-3	1	.
COc1ccc(N2CCN(C(=O)C3CCN(C(=O)c4cccc(Cl)c4)CC3)CC2)cc1	-1	.	.	.	.
CC1CCN(CC(=O)c2cccs2)CC1	-2	-2	4	-2	.
COc1cc(NC(=O)C2CC2)c(OC)cc1NC(=O)c1ccco1	19*	.	.	.	>50
CCC(=O)N(CC(=O)Nc1sc(C)c(C)c1C(N)=O)C1CCCC1	22*	1	-33	2	>50
O=C(CSc1ccc(-c2ccncc2)nn1)N1CCN(c2ccccc2)CC1	?	-2	2	-1	.
CCN1CCN(c2nc3c(C)cccn3c(=O)c2/C=C(\C#N)S(=O)(=O)c2ccccc2)CC1	-28	-46	-22	-74	.
CCOC(=O)c1ccc(NC(=O)CSc2nc(C)nc3c2c(=O)n(C)c(=O)n3C)cc1	19*	-18	2	0	>50
CCOc1ccc(CCNC(=O)COC(=O)c2cc(OC)c(OC)cc2[N+](=O)[O-])cc1OCC	0	.	.	.	.
COc1ccc(OC)c(C2C3=C(CCCC3=O)Nc3nnnn32)c1 (stereo unspecified)	8	-1	0	2	.
CCOC(=O)C(=O)Nc1cc(C(=O)OC)cc(C(=O)OC)c1	16*	-1	-9	3	>50
CCCCCN(C(=O)CN(C)Cc1ccc(OC)cc1OC)c1c(N)n(CCCC)c(=O)[nH]c1=O	20*	2	2	4	>50
SMILES	RanGTP-Impb inh	Runt-CBFb FRET	Hck-Nef inh	Runt-SMMHC FRET	YIC counter
CCOC(=O)N1CCN(CCC(=O)Nc2cc([N+](=O)[O-])ccc2OC)CC1	2	-2	2	7	.
O=C(NNc1cc(N2CCCC2)nc(N2CCCC2)n1)c1ccc([N+](=O)[O-])cc1	-1	.	23	.	.
CN(C)c1ccc(/C=C(\NC(=O)c2ccccc2)C(=O)NCc2ccncc2)cc1	23*	.	.	.	>50
CCN(CC)Cc1c(O)c(Cl)cc2c3c(c(=O)oc12)CCCC3	48*	107*	113*	70	23*
O=C(O)Cn1cc(/C=C2/SC(=O)N(CC(=O)N3CCCCCC3)C2=O)c2ccccc21	17*	8	24	27	>50
CCN(CC)C(=O)Oc1ccc2c(c1)O/C(=C\c1ccco1)C2=O	18*	.	.	.	8.2*
O=C(NCc1ccco1)c1c(F)c(F)c(F)c(C(=O)NCc2ccco2)c1F	1	-1	21	0	.
CCCCCCC(CC(=O)NCc1cccnc1)CC(=O)NCc1cccnc1	-3	.	.	.	.
CCOc1ccccc1NC1=CC(=O)CC(c2ccccc2)C1 (stereo unspecified)	24*	-2	2	-8	>50
Cc1ccc(S(=O)(=O)NCCc2cn3nc(C)c(C)nc3n2)cc1C	20*	.	.	.	26*
Cc1nc(S/C(=C/c2ccc(-c3cc(Cl)ccc3C)o2)C(=O)O)n[nH]1	-13	-13	1	-91	.
Cc1cccc(C)c1OCc1cc(C(=O)NCc2cn(C)nc2C)no1	2	.	.	.	.
CCOC(=O)c1c(NC(=O)Cc2ccccc2)sc2c1CCN(CC)C2	55*	.	.	.	>50
Cc1cc(C(=O)N2CCc3c([nH]c4ccccc34)C2c2c(F)cccc2Cl)no1 (stereo unspecified)	27*	1	2	2	>50
COc1ccc(CCN(C)C2CCCN(S(=O)(=O)c3ccccc3F)C2)cc1OC (stereo unspecified)	1	.	.	.	.
COc1ccc(CNCCNC(=O)c2cccs2)c(OC)c1OC	7	1	23	2	.
C=CCc1cccc(/C=N/NC(=O)c2ccccc2Br)c1O	-1	0	-6	-2	.
Cc1cc(=O)n2nc(N3CCC(C(=O)NCc4ccccc4Cl)CC3)sc2n1	3	.	.	.	.
COC(=O)C1=C(C)NC(C)=C(C(=O)OC)C1C(=O)OC(C)C(=O)c1ccccc1 (stereo unspecified)	22*	1	-5	-2	>50
CCn1c(=O)cc(N2CCC3(CC2)OCCO3)[nH]c1=O	24*	3	3	1	>50
CC1CCCCN1C(=O)COC(=O)c1ccc(=O)n(Cc2ccccc2)n1 (stereo unspecified)	2	.	.	.	.
CCCOC(=S)NC(=O)c1sc2ccccc2c1Cl	31*	0	3	3	>50
CCOc1ccccc1OCCOc1ccccc1CC	4	-2	0	0	.
Cc1ccc(C(CNS(=O)(=O)c2cc(F)ccc2F)N2CCN(C)CC2)cc1 (stereo unspecified)	-5	.	.	.	.
CCn1c(C(=O)Nc2ccsc2C(=O)OC)cc2sc(Cl)cc21	20*	-3	2	8	47*
COc1cccc(N(CC(=O)NC2CCCCC2)C(=O)CCC(=O)Nc2nc(C)cs2)c1	-6	.	.	.	.
CN(Cc1cnc2nc(N)nc(N)c2n1)c1ccc(C(=O)N[C@@H](CCC(=O)O)C(=O)O)cc1	23*	.	.	.	>50
CCOC(=O)N1CCN(c2cc(=O)n(Cc3ccc(F)cc3)c(=O)[nH]2)CC1	26*	-2	15	-1	>50
Cc1[nH]c2ccccc2c1/C=C/c1nc2ccccc2c(=O)n1CCO	17*	-45	-6	-10	9*

Compound activity as filed in PubChem BioAssay.
